Here are results for five compounds from ChEMBL document CHEMBL3414496, “Synthesis and biological evaluation of novel 2-heteroarylimino-1,3-thiazolidin-4-ones as potential anti-tumor agents” (Eur J Med Chem, 2015).

In assay [1] the test system is HT-29. Put plainly: Induction of redox status changes in human HT-29 cells assessed as ROS content in presence of 1 mM ascorbic acid by DCF-DA staining based fluorescence assay (reference value: 64.7 +/- 2.6%).
In assay [2] the test system is HT-29. In words: Induction of HO1 expression in human HT-29 cells at 3.8 uM after 2 hrs by Western blotting method. The format is functional. The gist of the method: (§1)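 HT29 whole-cell lysates in Hepes/KOH pH 7.5 with EDTA, KCl, NP40, DTT, protease inhibitors; 50 µg protein on 10–15% SDS-PAGE, nitrocellulose, overnight 4°C primary antibody (GCL 1:500, HO-1 1:1000), HRP secondary, chemiluminescence. Bands normalized to GAPDH (1:10 000), DMSO ratio set at 1.00; representative of three independent experiments.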

In assay [3] the test system is HT-29. Put plainly: Induction of NQO1 expression in human HT-29 cells at 3.8 uM after 24 hrs by Western blotting method. The format is functional. The method, boiled down:
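Whole-cell lysates from treated HT29 cells in pH 7.5 Hepes/KOH buffer with EDTA, KCl, Igepal, DTT and protease inhibitors. 50 µg protein run on 10-15% SDS-PAGE and transferred to nitrocellulose. Probed overnight at 4°C with anti-HO-1 (1:1 000), anti-NQO1 (1:1 000) or anti-GCL (1:500), then HRP secondary for 45 min and chemiluminescence. Bands normalized to GAPDH (1:10 000), with the DMSO ratio set to 1.00. Representative of three experiments.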

The test system of assay [4] is HT-29. In words: Induction of GCL expression in human HT-29 cells at 6.4 uM after 4 hrs by Western blotting method. The format is functional. The method, boiled down:
as §1

Assay [5] concerns HT-29. Put plainly: Induction of GCL expression in human HT-29 cells at 6.4 uM after 6 hrs by Western blotting method. The format is functional. The gist of the method:
as §1
Background: Immunoblotting shows a protein as a band on a membrane.

Assay [6] has as its system HT-29. In words: Induction of GCL expression in human HT-29 cells at 6.4 uM after 24 hrs by Western blotting method. The format is functional. The gist of the method:
as §1

Assay [7] concerns HT-29. In words: Induction of HO1 expression in human HT-29 cells at 1.5 uM after 4 hrs by Western blotting method. The format is functional. The method, boiled down: as §1
The test system of assay [8] is HT-29. In words: Induction of HO1 expression in human HT-29 cells at 10 uM after 4 hrs by Western blotting method. The format is functional. The method, boiled down: as §1

In the case of `CN(C)c1ccc(/C=C2\S/C(=N\c3nc(-c4ccc(Cl)cc4)cs3)NC2=O)cc1`, the Activity in assay [1] came out at 158.8%. As to `COc1ccc(/C=C2\S/C(=N\c3csc(-c4ccc(Cl)cc4)c3)NC2=O)cc1`, the “fold change (FC)” value in assay [2] is 1; in assay [3], 0.88. `Cc1ccc(/C=C2\S/C(=N\c3csc(-c4ccc(Cl)cc4)c3)NC2=O)cc1`: the figures for the “fold change (FC)” value in assay [4], in assay [5] and in assay [6] were 2.54, 2.25 and 0.97, respectively. Take `CN(C)c1ccc(/C=C2\S/C(=N\c3csc(-c4ccc(Cl)cc4)c3)NC2=O)cc1`: the “fold change (FC)” value in assay [7] is 1. For `COc1ccc(/C=C2\S/C(=N\c3csc(-c4ccc(Cl)cc4)c3)NC2=O)cc1OC`, in assay [8], the “fold change (FC)” value is listed as 1.
